Assay results taken from ChEMBL document CHEMBL1148728, “Synthesis, biological activity, and crystal structure of potent nonnucleoside inhibitors of HIV-1 reverse transcriptase that retain activity against mutant forms of the enzyme” (J Med Chem, 2007).
Calls of active or inactive are those of the source. No cut-off for these calls is given here.

Tests used:
[1] = tested on: Human immunodeficiency virus 1; experiment: Antiviral activity against HIV1 with RT K103N mutation by cytopathic cell killing assay; assay type: functional, organism-based
[2] = tested on: Human immunodeficiency virus 1; experiment: Antiviral activity against wild type HIV1 NL4-3 by cytopathic cell killing assay; assay type: functional, organism-based; details: Human immunodeficiency virus 1, NL4-3
Procedure, shortened: (§1)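 Cell-based assay in HIV-1-infected CEM cells, read out as protection from virus-induced cell killing.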

[3] = tested on: Human immunodeficiency virus 1; experiment: Antiviral activity against HIV1 with RT Y181C mutation by cytopathic cell killing assay; assay type: functional, organism-based
[4] = Toxicity against CEM cells; assay type: cell-based; details: human, CEM (CCRF-CEM) cells; read-out: TC50 (the source's name)
[5] = target: Human immunodeficiency virus type 1 reverse transcriptase (Human immunodeficiency virus 1, UniProt Q72547); experiment: Inhibition of HIV1 NL4-3 reverse transcriptase
[6] = tested on: Human immunodeficiency virus 1; experiment: Antiviral activity against HIV1 infected CEM cells; assay type: functional, organism-based; details: for EC50: Human immunodeficiency virus 1, CCRF-CEM; for Activity: CCRF-CEM; procedure, shortened: as §1
[7] = tested on: Human immunodeficiency virus 1; experiment: Antiviral activity against HIV1 with RT V108I mutation by cytopathic cell killing assay; assay type: functional, organism-based
[8] = tested on: Human immunodeficiency virus 1; experiment: Antiviral activity against HIV1 with RT L100I mutation by cytopathic cell killing assay; assay type: functional, organism-based
[9] = tested on: Human immunodeficiency virus 1; experiment: Antiviral activity against HIV1 with RT K101E mutation by cytopathic cell killing assay; assay type: functional, organism-based
[10] = target: Human immunodeficiency virus type 1 reverse transcriptase (Human immunodeficiency virus 1) (UniProt Q72547); experiment: Inhibition of HIV1 reverse transcriptase at 1 uM
Procedure, shortened: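 Wild-type HIV-1 RT enzyme screen with rC-dG template-primer. Percent inhibition is the mean of two experiments, each run in triplicate.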

[11] = tested on: Human immunodeficiency virus 1; experiment: Antiviral activity against HIV1 with RT Y188C mutation by cytopathic cell killing assay; assay type: functional, organism-based
[12] = tested on: Human immunodeficiency virus 1; experiment: Antiviral activity against HIV1 with RT V106A mutation by cytopathic cell killing assay; assay type: functional, organism-based

CCc1cccc2c1nc(-c1c(F)cccc1F)n2Cc1c(F)cccc1F
EC50 [1]: > 50000 nM
EC50 [2]: 900 nM
EC50 [3]: 7180 nM
CC50 [4]: 26100 nM
IC50 [5]: 17500 nM
EC50 [6]: 820 nM
EC50 [7]: > 50000 nM
EC50 [8]: 2480 nM
EC50 [9]: > 50000 nM

CN(C)C(=O)c1cccc2c1nc(-c1c(F)cccc1F)n2Cc1c(F)cccc1F
CC50 [4]: 80100 nM
Activity [6]: inactive

Cc1ccc2c(c1)nc(-c1c(F)cccc1F)n2Cc1c(F)cccc1F
inhibition [10]: 22%

O=[N+]([O-])c1cccc2c1nc(-c1c(F)cccc1F)n2Cc1c(F)cccc1F
CC50 [4]: 30100 nM
IC50 [5]: 1880 nM
EC50 [6]: 2400 nM

Oc1cccc2c1nc(-c1c(F)cccc1F)n2Cc1c(F)cccc1F
CC50 [4]: > 100000 nM
EC50 [6]: 650 nM

Nc1cccc2c1nc(-c1c(F)cccc1F)n2Cc1c(F)cccc1F
EC50 [1]: 3100 nM
EC50 [2]: 400 nM
EC50 [3]: 9200 nM
CC50 [4]: 26300 nM
IC50 [5]: 280 nM
EC50 [11]: 2000 nM
EC50 [6]: 460 nM
EC50 [7]: 3300 nM
EC50 [8]: 1200 nM
EC50 [9]: > 20000 nM

CC(C)c1cccc2c1nc(-c1c(F)cccc1F)n2Cc1c(F)cccc1F
CC50 [4]: 27000 nM
EC50 [6]: 6340 nM

CC(=O)Nc1cccc2c1nc(-c1c(F)cccc1F)n2Cc1c(F)cccc1F
EC50 [1]: > 100000 nM
EC50 [2]: 1970 nM
EC50 [3]: > 100000 nM
CC50 [4]: 39300 nM
IC50 [5]: 54700 nM
EC50 [6]: 1480 nM
EC50 [8]: 3250 nM

Fc1cccc(F)c1Cn1c(-c2c(F)cccc2F)nc2ccc(Cl)cc21
inhibition [10]: 69%

N#Cc1cccc2c1nc(-c1c(F)cccc1F)n2Cc1c(F)cccc1F
CC50 [4]: 26700 nM
EC50 [6]: 430 nM

CC(=O)NCc1cccc2c1nc(-c1c(F)cccc1F)n2Cc1c(F)cccc1F
CC50 [4]: 20800 nM
Activity [6]: inactive

O=[N+]([O-])c1ccc2c(c1)nc(-c1c(F)cccc1F)n2Cc1c(F)cccc1F
inhibition [10]: 30%

Cc1ccc2nc(-c3c(F)cccc3F)n(Cc3c(F)cccc3F)c2c1
inhibition [10]: 42%

N=C(NO)c1cccc2c1nc(-c1c(F)cccc1F)n2Cc1c(F)cccc1F
CC50 [4]: 23100 nM
EC50 [6]: 190 nM

O=C(O)c1cccc2c1nc(-c1c(F)cccc1F)n2Cc1c(F)cccc1F
CC50 [4]: 23500 nM
Activity [6]: inactive

Fc1cccc(F)c1Cn1c(-c2c(F)cccc2F)nc2ccccc21
CC50 [4]: 18800 nM
IC50 [5]: 110 nM
EC50 [6]: 1700 nM
inhibition [10]: 50%

CC(=O)N(C)Cc1cccc2c1nc(-c1c(F)cccc1F)n2Cc1c(F)cccc1F
CC50 [4]: 20600 nM
EC50 [6]: 580 nM

Cc1cccc2nc(-c3c(F)cccc3F)n(Cc3c(F)cccc3F)c12
inhibition [10]: 1%

[N-]=[N+]=NCc1cccc2c1nc(-c1c(F)cccc1F)n2Cc1c(F)cccc1F
EC50 [1]: 1480 nM
EC50 [2]: 45 nM
EC50 [12]: 610 nM
EC50 [3]: 280 nM
CC50 [4]: > 100000 nM
EC50 [11]: 220 nM
EC50 [6]: 45 nM
EC50 [7]: 26 nM
EC50 [8]: 80 nM
EC50 [9]: 600 nM

COC(=O)c1cccc2c1nc(-c1c(F)cccc1F)n2Cc1c(F)cccc1F
CC50 [4]: 57700 nM
IC50 [5]: 158000 nM
Activity [6]: inactive

Fc1cccc(F)c1Cn1c(-c2c(F)cccc2F)nc2cc(Cl)ccc21
inhibition [10]: 48%

COCc1cccc2c1nc(-c1c(F)cccc1F)n2Cc1c(F)cccc1F
EC50 [6]: 60 nM

Cc1ccnc2c1NC(=O)c1cccnc1N2C1CC1 [NEVIRAPINE]
EC50 [1]: 1090 nM
EC50 [2]: 100 nM
EC50 [12]: 2360 nM
EC50 [3]: 4900 nM
EC50 [11]: 100 nM
EC50 [6]: 35 nM
EC50 [7]: 200 nM
EC50 [8]: 720 nM
EC50 [9]: 1100 nM

N#CCc1cccc2c1nc(-c1c(F)cccc1F)n2Cc1c(F)cccc1F
EC50 [1]: 4200 nM
EC50 [2]: 60 nM
EC50 [3]: 2200 nM
EC50 [6]: 60 nM

Fc1cccc(F)c1Cn1c(-c2c(F)cccc2F)nc2cc(Br)ccc21
inhibition [10]: 43%

Fc1cccc(F)c1Cn1c(-c2c(F)cccc2F)nc2c(CCl)cccc21
EC50 [1]: 3340 nM
EC50 [2]: 160 nM
EC50 [12]: 4700 nM
EC50 [3]: 2380 nM
CC50 [4]: 13400 nM
EC50 [11]: 570 nM
EC50 [6]: 180 nM
EC50 [7]: 210 nM
EC50 [8]: 80 nM
EC50 [9]: 460 nM

Cc1cc(C)c2nc(-c3c(F)cccc3F)n(Cc3c(F)cccc3F)c2c1
inhibition [10]: 37%

OCc1cccc2c1nc(-c1c(F)cccc1F)n2Cc1c(F)cccc1F
EC50 [1]: 13600 nM
EC50 [2]: 48 nM
EC50 [12]: 5900 nM
EC50 [3]: 720 nM
CC50 [4]: 58100 nM
EC50 [11]: 170 nM
EC50 [6]: 23 nM
EC50 [7]: 23 nM
EC50 [8]: 20 nM
EC50 [9]: 5000 nM

CNc1cccc2c1nc(-c1c(F)cccc1F)n2Cc1c(F)cccc1F
CC50 [4]: 27200 nM
IC50 [5]: 4940 nM
EC50 [6]: 1700 nM

Cc1cccc2c1nc(-c1c(F)cccc1F)n2Cc1c(F)cccc1F
EC50 [1]: 8100 nM
EC50 [2]: 500 nM
EC50 [3]: 6000 nM
CC50 [4]: > 100000 nM
IC50 [5]: 200 nM
EC50 [11]: 2300 nM
EC50 [6]: 440 nM
EC50 [7]: 2800 nM
EC50 [8]: 300 nM
inhibition [10]: 71%
EC50 [9]: 16700 nM

CN(C)c1cccc2c1nc(-c1c(F)cccc1F)n2Cc1c(F)cccc1F
CC50 [4]: > 100000 nM
IC50 [5]: 40000 nM
EC50 [6]: 2370 nM

O=Cc1cccc2c1nc(-c1c(F)cccc1F)n2Cc1c(F)cccc1F
CC50 [4]: 820 nM
EC50 [6]: 120 nM

COc1cccc2c1nc(-c1c(F)cccc1F)n2Cc1c(F)cccc1F
EC50 [1]: > 50000 nM
EC50 [2]: 60 nM
EC50 [3]: 260 nM
CC50 [4]: 44300 nM
IC50 [5]: 7.3 nM
EC50 [6]: 60 nM
EC50 [7]: 2820 nM
EC50 [8]: 160 nM
EC50 [9]: 2820 nM

Cc1ccc2c(nc(-c3c(F)cccc3F)n2Cc2c(F)cccc2F)c1C
inhibition [10]: 26%

NCc1cccc2c1nc(-c1c(F)cccc1F)n2Cc1c(F)cccc1F
EC50 [1]: > 50000 nM
EC50 [2]: 1360 nM
EC50 [12]: 9230 nM
EC50 [3]: 12800 nM
CC50 [4]: 49300 nM
EC50 [11]: 11600 nM
EC50 [6]: 37 nM
EC50 [7]: 2510 nM
EC50 [9]: 1490 nM

NC(=O)c1cccc2c1nc(-c1c(F)cccc1F)n2Cc1c(F)cccc1F
CC50 [4]: > 100000 nM
EC50 [6]: 4900 nM

Fc1cccc(F)c1Cn1c(-c2c(F)cccc2F)nc2c(Br)cccc21
EC50 [1]: > 20000 nM
EC50 [2]: 500 nM
EC50 [3]: 10700 nM
CC50 [4]: 24500 nM
IC50 [5]: 1610 nM
EC50 [11]: 3700 nM
EC50 [6]: 370 nM
EC50 [7]: 4200 nM
EC50 [8]: 500 nM
inhibition [10]: 78%
EC50 [9]: > 20000 nM

CC(=O)OCc1cccc2c1nc(-c1c(F)cccc1F)n2Cc1c(F)cccc1F
EC50 [1]: 27 nM
EC50 [2]: 62 nM
EC50 [12]: 4500 nM
EC50 [3]: 2320 nM
CC50 [4]: 55800 nM
EC50 [11]: 33 nM
EC50 [6]: 59 nM
EC50 [7]: 13 nM
EC50 [8]: 68 nM
EC50 [9]: 25 nM

Fc1cccc(F)c1Cn1c(-c2c(F)cccc2F)nc2c(Cl)cccc21
EC50 [1]: 10200 nM
EC50 [2]: 500 nM
EC50 [3]: 8400 nM
CC50 [4]: 30400 nM
IC50 [5]: 2630 nM
EC50 [11]: 3400 nM
EC50 [6]: 440 nM
EC50 [7]: 3200 nM
EC50 [8]: 300 nM
inhibition [10]: 75%
EC50 [9]: > 20000 nM
